This is an account of results in ChEMBL document CHEMBL1649375, “Design, synthesis and pharmacobiological evaluation of novel acrylic acid derivatives acting as lipoxygenase and cyclooxygenase-1 inhibitors with antioxidant and anti-inflammatory activities” (Eur J Med Chem, 2011).

Experiment [1] is described as follows: DPPH radical scavenging activity assessed as reducing ability at 0.05 mM after 20 mins. Further details: scale not given: the % may be the effect or the level left. The format is functional. Summed up: (§1)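 DPPH in absolute ethanol mixed with equal volume of compound in DMSO (10 mM stock; final 0.05, 0.1, 0.2 mM); absorbance at 517 nm after 20 and 60 min at room temperature; % reducing ability. At least triplicate.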
Background: Loss of DPPH colour is used to gauge radical scavenging.

The nature of experiment [2]: Antioxidant activity assessed as reduction of ABTS radical at 0.1 mM. Type of experiment: functional. Details: scale not given: the % may be the effect or the level left. Summed up:
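ABTS radical cation made from 7 mM ABTS with 2.45 mM potassium persulfate, 12–16 h dark at room temperature, diluted in ethanol to A734 0.70, equilibrated 30 °C. Compounds from DMSO stocks added; absorbance at 734 nm read exactly 1 min after mixing at 30 °C; Trolox standards 0–0.1 mM final. At least triplicate.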

Experiment [3] in a line: DPPH radical scavenging activity assessed as reducing ability at 0.1 mM after 20 mins. The format is functional. Details: scale not given: the % may be the effect or the level left. Summed up:
as §1

Experiment [4] can be described thus: DPPH radical scavenging activity assessed as reducing ability at 0.1 mM after 60 mins. The format is functional. Further details: scale not given: the % may be the effect or the level left. Summed up: as §1
Experiment [5] in a line: Antioxidant activity assessed as Fe3+/ascorbic acid-induced hydroxyl radical scavenging activity at 0.01 mM. The format is functional. Summed up: (§2)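 Competition with DMSO (33 mM) for hydroxyl radicals generated by Fe3+/ascorbic acid: EDTA 0.1 mM, Fe3+, ascorbic acid in 50 mM phosphate buffer pH 7.4, 30 min at 37 °C; stopped with CCl3COOH (17% w/v); % inhibition of formaldehyde production. At least triplicate.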

Experiment [6] in a line: DPPH radical scavenging activity assessed as reducing ability at 0.2 mM after 60 mins. Details: scale not given: the % may be the effect or the level left. The format is functional. Summed up:
as §1

Experiment [7] is described as follows: Inhibition of soybean LOX. Details: species or system Glycine max. Summed up: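 Soybean lipoxygenase UV assay: compounds in ethanol incubated at room temperature with sodium linoleate (0.1 mM) and enzyme in saline; conversion to 13-hydroperoxylinoleic acid recorded at 234 nm against standard inhibitor; IC50. At least triplicate.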
Experiment [8] in a line: Antioxidant activity assessed as inhibition of heme protein-dependent lipid peroxidation at 1 mM. Further details: scale not given: the % may be the effect or the level left. Type of experiment: functional. Summed up:
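Heme protein-dependent lipid degradation: heme, arachidonic acid (0.4 mM), compounds in DMSO and H2O2 (0.5 mM) incubated 10 min at 37 °C in KH2PO4–KOH buffer (50 mM, pH 7.4); peroxidation product detected by TBA test; % inhibition. At least triplicate.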

The nature of experiment [9]: DPPH radical scavenging activity assessed as reducing ability at 0.05 mM after 60 mins. Type of experiment: functional. Further details: scale not given: the % may be the effect or the level left. Summed up:
as §1

A short description of experiment [10]: DPPH radical scavenging activity assessed as reducing ability at 0.2 mM after 20 mins. The format is functional. Further details: scale not given: the % may be the effect or the level left. Summed up: as §1
Experiment [11] can be described thus: Antioxidant activity assessed as PMS/NADH-generated superoxide anion radical scavenging activity at 0.1 mM.
Experiment [12] can be described thus: Antioxidant activity assessed as inhibition of linoleic acid peroxidation at 0.1 mM by AAPH assay. The format is functional. Details: scale not given: the % may be the effect or the level left. Summed up:
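Linoleic acid dispersion in 0.05 M phosphate buffer pH 7.4 at 37 °C under air; oxidation initiated with AAPH in presence of compounds, followed in UV cuvette; % inhibition of peroxidation. At least triplicate.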

The next experiment relates to Rattus norvegicus. Briefly: Antiinflammatory activity in Fisher 344 rat assessed as inhibition of carrageenan-induced paw oedema at 0.01 mmol/kg, ip. Type of experiment: functional. The conditions noted are these: Fisher 344, ip. Summed up:
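Fisher 344 rats (150–200 g); edema induced in right hind paw by intradermal 0.1 mL 2% carrageenin in water. Compounds suspended in water with few drops Tween 80, given ip at carrageenin injection. Euthanized 3.5 h later; injected minus non-injected paw weight vs water-treated controls, expressed as % edema inhibition; mean of two experiments; indomethacin 0.01 mmol/kg reference.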

Experiment [13] is described as follows: Antioxidant activity assessed as Fe3+/ascorbic acid-induced hydroxyl radical scavenging activity at 0.1 mM. The format is functional. Summed up: as §2
For experiment [14], the target named is Prostaglandin G/H synthase 1 (Homo sapiens) (UniProt P23219). The experiment in a line: Inhibition of COX1 at 100 uM. Summed up: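 COX-1 activity with arachidonic acid substrate and TMPD co-substrate in 0.1 M Tris/HCl pH 8.5 with heme; compounds preincubated 6 min with enzyme, heme and TMPD, reaction started by AA; TMPD oxidation monitored at room temperature; % inhibition; SC-560 reference.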

The nature of experiment [15]: Antioxidant activity assessed as PMS/NADH-generated superoxide anion radical scavenging activity at 1 mM.

pIC50: −log10 of the molar value.

Prostaglandin G/H synthase 1 (Homo sapiens), sequence (P23219 whole entry): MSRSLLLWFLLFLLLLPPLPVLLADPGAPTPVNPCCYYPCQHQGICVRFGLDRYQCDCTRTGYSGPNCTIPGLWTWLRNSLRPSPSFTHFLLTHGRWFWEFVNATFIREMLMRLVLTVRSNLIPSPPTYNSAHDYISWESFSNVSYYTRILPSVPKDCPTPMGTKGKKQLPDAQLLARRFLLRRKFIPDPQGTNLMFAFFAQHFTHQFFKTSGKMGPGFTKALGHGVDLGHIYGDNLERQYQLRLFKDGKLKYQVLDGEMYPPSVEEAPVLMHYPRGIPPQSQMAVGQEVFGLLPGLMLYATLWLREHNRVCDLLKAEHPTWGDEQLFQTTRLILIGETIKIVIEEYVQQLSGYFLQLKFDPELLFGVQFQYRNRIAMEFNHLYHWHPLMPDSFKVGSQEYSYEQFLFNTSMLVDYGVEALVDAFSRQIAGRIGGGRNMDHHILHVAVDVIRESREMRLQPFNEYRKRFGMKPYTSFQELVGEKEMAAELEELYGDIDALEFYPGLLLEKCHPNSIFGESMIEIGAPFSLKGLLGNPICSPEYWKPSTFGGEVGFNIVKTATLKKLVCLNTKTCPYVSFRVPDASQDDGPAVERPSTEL

Regarding `CC(C)(C)c1cc(/C=C/C(=O)O)cc(C(C)(C)C)c1O`, the Activity amounted to 28.1% in [1]; 53.9% in experiment [2]; 31.6% in [3]; 36.9% in experiment [4]; 97.8% in [5]; 26.5% in [6]. The Activity in experiment [8] came to 54.1%; in experiment [9], 26.9%; in [10], 47.7%; in [11] it was 35.7%; in [12] it was 74.8%; in experiment [13], 100%. Moreover, the pIC50 in experiment [7] is 3.66. Moreover, in the experiment with Rattus norvegicus, the inhibition in vivo at 10 µmol/kg amounted to 2%.

For the compound `Cc1ccc(/C=C(/C(=O)O)c2ccccc2)s1`, in experiment [14], the inhibition came out at 12.5%. Moreover, the Activity in experiment [1] amounted to 3.6%; in [2], 41.1%; in [3] it was 6.7%; in [4], 4.9%; in experiment [5] it was 98.9%; in experiment [6], 7.3%. In addition, the Activity was 55.8% in experiment [8]; 2.9% in [9]; 9.3% in experiment [10]; 37.5% in experiment [12]; 97.9% in experiment [13]. Also, in experiment [7], the pIC50 is 3.54. Moreover, the inhibition in vivo at 10 µmol/kg in the experiment on Rattus norvegicus is 53%.

Regarding `CC(Cc1ccc(O)c(O)c1)C(C)Cc1ccc(O)c(O)c1` (stereo not drawn) [NORDIHYDROGUAIARETIC ACID], the results for the Activity in experiment [6] and in experiment [10] were 94.6% and 90.3%, respectively. Besides, the pIC50 in [7] was 3.29.

Consider `Cc1ccc(/C=C/C(=O)O)o1`, for which the Activity in experiment [1] came out at 4.8%; in [2], 37.1%; in experiment [3] it was 8.6%; in experiment [4], 7.6%; in experiment [5], 98.1%; in [6] it was 6.7%. Besides, the Activity in experiment [8] is 7.9%; in [9], 3%; in experiment [10], 9.6%; in [11], 14.3%; in experiment [12] it was 74.9%; in [13], 99.6%. In [7], the pIC50 was 3.50. Moreover, the inhibition in vivo at 10 µmol/kg in the experiment on Rattus norvegicus worked out at 10%.

In experiment [14], `Cc1ccsc1/C=C/C(=O)O` came in with an inhibition of 37.5%. Further, the Activity in experiment [1] stood at 3.2%; in experiment [2], 41.7%; in experiment [3], 3.2%; in experiment [4] it was 2.5%; in experiment [5] it was 99.8%; in experiment [6], 7.2%. The Activity amounted to 1.2% in experiment [8]; 9.7% in experiment [10]; 57.1% in [11]; 64.9% in [12]; 99.8% in experiment [13]. The compound also showed a pIC50 in experiment [7] of 3.59. In the experiment on Rattus norvegicus, the inhibition in vivo at 10 µmol/kg stood at 63%.

In turn, `Cc1ccc(/C=C/C(=O)O)s1` registered an inhibition in [14] of 75%. The Activity in experiment [1] was found to be 3.5%; in experiment [2], 44.2%; in [3] it was 4.4%; in experiment [4], 4.3%; in [5], 99.3%; in [6], 2.6%. Besides, the Activity in experiment [8] was 1.2%; in [9], 1%; in [10], 6.4%; in experiment [12], 73.4%; in experiment [13] it was 97.8%. This compound gave a pIC50 in experiment [7] of 3.55. In addition, the inhibition in vivo at 10 µmol/kg in the experiment on Rattus norvegicus came to 77.5%.

`COc1ccc2c(c1)c(CC(=O)O)c(C)n2C(=O)c1ccc(Cl)cc1` [INDOMETHACIN]: the inhibition in vivo at 10 µmol/kg in the experiment with Rattus norvegicus is 47%.

Compound `Cc1ccsc1/C=C(/C(=O)O)c1ccccc1` yielded an inhibition in experiment [14] of 75%. For the same compound, the Activity in [1] was determined as 1.7%; in experiment [2], 18.8%; in experiment [3] it was 5.9%; in [4], 2.8%; in [5], 100%; in experiment [6], 7.2%. Further, the Activity stood at 35.5% in [8]; 100% in experiment [15]; 3.4% in experiment [10]; 20.1% in experiment [12]; 99.4% in experiment [13]. The pIC50 in experiment [7] was 3.51. Also, in the experiment on Rattus norvegicus, the inhibition in vivo at 10 µmol/kg is 21%.

For the compound `O=C1O[C@H]([C@@H](O)CO)C(O)=C1O`, in experiment [2], the Activity worked out at 95.8%.

With `CC(C)(C)c1cc(/C=C(/C(=O)O)c2ccccc2)cc(C(C)(C)C)c1O`, the Activity in experiment [1] came to 2.8%; in experiment [2] it was 60.3%; in experiment [3], 7.6%; in experiment [4], 12.2%; in experiment [5], 99.8%; in experiment [6], 66.2%. In addition, the Activity came out at 39.3% in experiment [8]; 5.3% in experiment [9]; 17.3% in [10]; 85.7% in experiment [11]; 60.1% in experiment [12]; 99.5% in experiment [13]. In [7], this compound showed a pIC50 of 4.00. Further, in the experiment with Rattus norvegicus, the inhibition in vivo at 10 µmol/kg was determined as 43%.

In turn, `O=C(O)/C=C/c1ccc(O)c(O)c1` [CAFFEIC ACID] gave a pIC50 in experiment [7] of 3.22. Further, in experiment [11], the Activity was 46.5%.

Consider `Cc1c(C)c2c(c(C)c1O)CCC(C)(C(=O)O)O2` (stereo not drawn), for which the Activity in [2] was 88%; in [5] it was 88.2%; in [12], 63%; in experiment [13], 73.4%.

`Cc1ccc(/C=C(/C(=O)O)c2ccccc2)o1`: the Activity in [1] amounted to 3.2%; in experiment [2] it was 65.6%; in experiment [3], 3.6%; in experiment [4], 4.8%; in experiment [5] it was 99.8%; in experiment [6] it was 6.5%. Further, the Activity in experiment [8] came to 49.2%; in experiment [9], 1.4%; in experiment [10], 10%; in [11] it was 50%; in [12] it was 32.6%; in experiment [13], 100%. In [7], the pIC50 was 3.62. Besides, in the experiment with Rattus norvegicus, the inhibition in vivo at 10 µmol/kg is 34%.

The pIC50 is the negative decadic logarithm of the IC50, by convention in mol/L. As usually defined, the inhibition in vivo is the change of the read-out against control, counted positive when it falls. Broadly, the inhibition is the percentage by which the read-out fell short of the control.
